The whole screen tested about 2,500 compounds, of which about 460 (18%) were called active.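 Rule for the calls: active = mean activation above a cutoff of low control average plus 3 SD from the earlier screen (cut at about 12% in these data); inactive = the rest.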 Not all results are given here.

This assay is described as follows: compound fluorescence interference without thin filaments, confirmation, artefact control for cardiac RTF calcium sensitizer project, biochemical (AID 504382). Particulars: IANBD fluorescence interference counterscreen, buffer, EC20 Ca2+; at 7.2 µM; hits give high values; scaled: EC20 calcium 0, EC100 calcium 100. An outline of the steps: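 Medium: MOPS buffer, 190 mM, with KCl, MgCl2, EGTA, NTA, DTT, pH 7.20; Dosing: one dose of 7.2 µM, 0.7% DMSO; Probe or stimulus: calcium at EC20 level, 0.472 mM final; Incubation: 15 min, 25 °C; Evaluation: compound fluorescence interference relative to control well signal range; Signal: fluorescence, 480/540 nm.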
As for `Clc1cccc(C[n+]2cc(-c3ccccc3)n3c2CCC3)c1`, the fluorescence artifact activation was -0.06% (inactive).

Regarding `Cc1ccc(S(=O)(=O)N2CCN(c3ncccn3)CC2)cc1C`, the fluorescence artifact activation was -0.05% (inactive).

As for `O=C(CCCN1C(=O)c2ccccc2C1=O)Nc1ccc(S(=O)(=O)N2CCCCC2)cc1`, the fluorescence artifact activation was 0.02% (inactive).

For `Cc1cccc(C)c1NC(=O)CNC(=O)Cc1ccc(Br)cc1`, the fluorescence artifact activation was 0.05% (inactive).

With `O=S(=O)(Nc1nc2ccccc2nc1NCCO)c1cccc(Cl)c1`, the fluorescence artifact activation is 57.1% (active).

Turning to `O=C(c1ccccc1)N1CCCCC1`, the fluorescence artifact activation was 2.65% (inactive).

For the molecule `CC(O)Cc1cn([C@@H](CCCCN)C(=O)N2CCNCC2)nn1` (stereo partly specified), the fluorescence artifact activation is 0.06% (inactive).

On to `CCc1cccc2cc3c(N)c(C(=O)Nc4ccc(S(=O)(=O)N5CCCC5)cc4)sc3nc12`, for which the fluorescence artifact activation is 6.55% (inactive).

Regarding `O=C(c1cccs1)N1CCN=C1SCc1cccc(F)c1`, the fluorescence artifact activation was 0.02% (inactive).

As to `Cc1cccc(CSc2ccc(-c3ccco3)nn2)c1`, the fluorescence artifact activation is 0.5% (inactive).

For `CCC(c1nnnn1C1CCCCC1)N1CCN(C(=O)c2ccco2)CC1` (stereo unspecified), the fluorescence artifact activation is 6.69% (inactive).

On to `Cn1cc(/C=C2\SC(=S)N(NC(=O)c3ccccc3)C2=O)c2ccccc21`, for which the fluorescence artifact activation is 2.64% (inactive).

`Cc1ccc(S(=O)(=O)Nc2ccccc2N(C)S(=O)(=O)c2ccc(C)cc2)cc1`: the fluorescence artifact activation is 2.27% (inactive).

Consider `CN1CCc2c(sc(/N=C/c3cccs3)c2C(N)=O)C1`, for which the fluorescence artifact activation was -0.06% (inactive).

On to `O=C(O)CN1C(=O)c2cccc3c(Br)ccc1c23`, for which the fluorescence artifact activation is 53.6% (active).

On to `CCN1CC=C2C(C#N)=C(N)C(C#N)(C#N)C(c3cc(Cl)ccc3Cl)C2C1` (stereo unspecified), for which the fluorescence artifact activation is 95% (active).

On to `CN(Cc1ccccc1)C(=O)N1CCOCC1`, for which the fluorescence artifact activation is 0.11% (inactive).

In the case of `C[C@H](CO)N1C[C@H](C)[C@@H](CN(C)Cc2ccncc2)Oc2c(NC(=O)c3ccncc3)cccc2C1=O`, the fluorescence artifact activation was 1.32% (inactive).

With `O=C(c1ccco1)N1CCN(c2ncnc3c(-c4ccc(Cl)cc4)nsc23)CC1`, the fluorescence artifact activation was 43.5% (active).

On to `O=C(c1ccc(Cl)cc1)n1cnc2ccccc21`, for which the fluorescence artifact activation is 0.21% (inactive).

`CCOC(=O)c1c(/N=C/c2cccc([N+](=O)[O-])c2O)sc(C)c1C`: the fluorescence artifact activation was 2.1% (inactive).

In the case of `Cc1c(C=O)c2ccccn2c1C(=O)c1cccs1`, the fluorescence artifact activation was 3.43% (inactive).

Take `CCOC(=O)Cn1nc2sc3ccccc3n2c(=O)c1=O`: the fluorescence artifact activation was -0.05% (inactive).

Turning to `Cn1ncc(Cl)c1C(=O)Nc1cccc(Cl)c1`, the fluorescence artifact activation is 0.09% (inactive).

Turning to `COc1ccc(Cl)cc1NC(=O)CN(C)C(=O)c1ccc(N2CCCCCC2)c([N+](=O)[O-])c1`, the fluorescence artifact activation was 21.3% (active).

In the case of `CC(C)c1ccc(N2C(=O)/C(=C/N(C)C)SC2=S)cc1`, the fluorescence artifact activation is 18.9% (active).

With `CCN(CC)c1nc2ccccc2nc1C(C#N)C(=O)NCCc1ccccc1` (stereo unspecified), the fluorescence artifact activation is 164% (active).

As to `N#Cc1cccc(NC(=O)CSc2ccc3c4c(cccc24)C(=O)c2ccccc2-3)c1`, the fluorescence artifact activation was 0.19% (inactive).

In the case of `O=C(CSC1CC(=O)N(c2ccc(C(=O)O)cc2)C1=O)Nc1ccc2ccccc2c1` (stereo unspecified), the fluorescence artifact activation was 0.06% (inactive).

Regarding `CCN(CC)c1ccc(/C=C2\SC(N)=NC2=O)cc1`, the fluorescence artifact activation is 18.7% (active).

With `CC1C/C(=C/c2cccn2C)C(=O)/C(=C/c2cccn2C)C1` (stereo unspecified), the fluorescence artifact activation is 0.08% (inactive).

Take `Cc1ccccc1S(=O)(=O)Cc1ccc(C(=O)NCCN(C)Cc2ccccc2)o1`: the fluorescence artifact activation was 11% (inactive).

Regarding `C/C(=C\C=C(C#N)C#N)c1cc(C#N)c(N)o1`, the fluorescence artifact activation was 3.09% (inactive).

In the case of `CCOC(=O)c1c(=O)n(O)c2ccc(OC)cc2[n+]1[O-]`, the fluorescence artifact activation is 0.13% (inactive).

For `Cc1cc(N2C(=O)C(O)=C(C(=O)c3cccs3)C2c2ccc(F)cc2)no1` (stereo unspecified), the fluorescence artifact activation is 7.29% (inactive).

In the case of `Cn1c(-c2ccc(C=O)s2)nc2c3ccccc3c3ccccc3c21`, the fluorescence artifact activation is 5.75% (inactive).

With `C=CCNc1sc(C(=O)c2ccc(Br)s2)c(N)c1C#N`, the fluorescence artifact activation is 37% (active).

Consider `O=C(c1ccccc1C(=O)N1CCN(c2ccccc2)CC1)N1CCN(c2ccccc2)CC1`, for which the fluorescence artifact activation is -0.08% (inactive).

On to `Cc1cc(Br)c2c(c1)C(O)(N1CCCCC1C)C(=O)N2` (stereo unspecified), for which the fluorescence artifact activation was 1.99% (inactive).

Consider `C#CCSc1nc2[nH]ncc2c(=O)[nH]1`, for which the fluorescence artifact activation was 0.09% (inactive).

In the case of `CCOC(=O)/C(C#N)=N\Nc1cc(Cl)ccc1OC`, the fluorescence artifact activation is 0.07% (inactive).

With `CC(C)(C)NC(=O)NC(=O)Cn1ccsc1=N`, the fluorescence artifact activation is 40% (active).

`CCOc1ccc(N(C)c2ccc(/C=C3/SC(=S)NC3=O)cc2)cc1`: the fluorescence artifact activation is 0.1% (inactive).

As for `Cc1ccc(SCC(=O)c2sc(-c3ccccc3)nc2C)cc1`, the fluorescence artifact activation is 10.1% (inactive).

For `O=C(Nc1nc2c(s1)CN(Cc1ccccc1)CC2)c1cccc(S(=O)(=O)N2CCc3ccccc32)c1`, the fluorescence artifact activation is -0.03% (inactive).

Turning to `CCC(C(=O)O)N1C(=O)/C(=C/c2cccn2C)SC1=S` (stereo unspecified), the fluorescence artifact activation was 4.17% (inactive).

As for `O=C(c1ccccc1)[C@@H]1[C@@H]2C(=O)N(c3ccc(F)cc3)C(=O)[C@@H]2C2CCCN21` (stereo partly specified), the fluorescence artifact activation was 1.82% (inactive).

In the case of `CCC1SC(=Nc2cccc(C)c2)NC1=O` (stereo unspecified), the fluorescence artifact activation was 50% (active).

As for `COc1ccccc1N1CCN(C(=O)c2ccc(Cn3c(=O)[nH]c4ccsc4c3=O)cc2)CC1`, the fluorescence artifact activation was 51.1% (active).

In the case of `COc1cccc(CN2CCNC(=O)C2CC(=O)N(C)Cc2cnccn2)c1OC` (stereo unspecified), the fluorescence artifact activation was 0.09% (inactive).

As to `CC1CCN(c2ccc3c(c2)S(=O)(=O)c2cccc(C(=O)NC4CCCCC4)c2C3=O)CC1`, the fluorescence artifact activation is 0.04% (inactive).

Regarding `COc1ccc(CNC(=O)c2cc3c(s2)CS(=O)C3)cc1` (stereo unspecified), the fluorescence artifact activation is 0.1% (inactive).

For `Cc1ccc(-c2noc(-c3c(C)noc3C)n2)cc1`, the fluorescence artifact activation is 2% (inactive).

Regarding `O=C(NCCN1CCOCC1)c1ccc(CS(=O)(=O)c2c(Cl)cccc2Cl)o1`, the fluorescence artifact activation is -0.03% (inactive).

Take `N=C1c2ccccc2CN1c1ccc(S(=O)(=O)N2CCCCC2)cc1`: the fluorescence artifact activation is 9.61% (inactive).

With `Cc1ccc(S(=O)(=O)c2cc(C#N)c(=O)[nH]c2N)cc1`, the fluorescence artifact activation is 6.68% (inactive).

Regarding `COC(=O)c1ccc(CS(=O)(=O)c2ccc(F)cc2)o1`, the fluorescence artifact activation was 0.08% (inactive).

Turning to `CN(/N=C/c1ccc(-c2ccc([N+](=O)[O-])cc2)o1)c1ccccc1`, the fluorescence artifact activation was 9.54% (inactive).

In the case of `O=C1N/C(=C\c2ccc(N3CCOCC3)c(F)c2)C(=O)N1Cc1ccccc1`, the fluorescence artifact activation is 0.25% (inactive).

Consider `O=C(COC(=O)C1CC2C=CC1C2)Nc1cccc(S(=O)(=O)N2CCCCCC2)c1` (stereo unspecified), for which the fluorescence artifact activation was -0.04% (inactive).

For the molecule `CCOc1ccc2noc3c2c1C(=O)c1ccccc1-3`, the fluorescence artifact activation is 0.02% (inactive).

`CC1CC(C)CN(C(=O)Cn2c(-c3nonc3N)nc3ccccc32)C1` (stereo unspecified): the fluorescence artifact activation is 0.07% (inactive).

Turning to `CC(C)CSC1=NSC2=NC(=O)/C(=C\c3coc4ccccc4c3=O)C(=N)N12`, the fluorescence artifact activation is 12.7% (active).

On to `NC(=O)c1ccc(NC(=O)COC(=O)c2c3c(nc4ccccc24)/C(=C\c2ccc4c(c2)OCO4)CCC3)cc1`, for which the fluorescence artifact activation was 0.16% (inactive).

With `CN(C)NC(=S)Nc1ccc(S(=O)(=O)N2CCCCC2)cc1`, the fluorescence artifact activation is 2.09% (inactive).

In the case of `COc1ccc(Cl)cc1-c1nc(SCC(=O)NC(C)C)n[nH]1`, the fluorescence artifact activation was 0.53% (inactive).

With `CNc1ccccc1C(C)(C)c1cc(C)[nH]n1`, the fluorescence artifact activation was 3.66% (inactive).

Consider `COc1cc(/C=C/C(=O)CC(=O)/C=C/c2ccc(O)c(OC)c2)ccc1O`, for which the fluorescence artifact activation was 0.15% (inactive).

As for `Cc1ccc(-n2c(C)n[nH]c2=S)cc1`, the fluorescence artifact activation is 1.66% (inactive).

For the molecule `CCOC(=O)Cc1csc(NC(=O)c2sc3nc4cc(C)ccc4cc3c2N)n1`, the fluorescence artifact activation is 19% (active).

Turning to `O=C(Cn1cnc2c(cnn2-c2ccccc2)c1=O)Nc1ccc(S(=O)(=O)N2CCOCC2)cc1`, the fluorescence artifact activation is 7.41% (inactive).

Take `O=C(Cc1ccc(Cl)cc1)NNS(=O)(=O)c1ccc([N+](=O)[O-])cc1`: the fluorescence artifact activation is 83% (active).

`OCCN(CCO)c1nc(N2CCCCC2)c2nc(N(CCO)CCO)nc(N3CCCCC3)c2n1`: the fluorescence artifact activation is 11.3% (inactive).

On to `Oc1[nH]c2ccccc2c1N=Nc1ccccc1Cl`, for which the fluorescence artifact activation is 0.13% (inactive).

With `CCN(CC)c1ccc2cc(-c3nnc(-c4ccccc4)o3)c(=O)oc2c1`, the fluorescence artifact activation was 43.7% (active).

Turning to `CN1CCc2c(sc3nc(SCC(N)=O)n(-c4ccccc4)c(=O)c23)C1`, the fluorescence artifact activation was -0.02% (inactive).

Take `COc1cc(OC)cc(-c2c(-c3cccs3)c3cc(-c4ccc(SC)cc4)ccc3n2C)c1`: the fluorescence artifact activation is 5.67% (inactive).

Turning to `O=C1S/C(=C\c2ccc(N3CCOCC3)o2)C(=O)N1Cc1c(F)cccc1Cl`, the fluorescence artifact activation was 226% (active).

For `CC(=O)NCC(O)c1ccc([N+](=O)[O-])cc1` (stereo unspecified), the fluorescence artifact activation was -0.01% (inactive).

Turning to `O=C(OCCN1C(=O)c2cccc3c(N4CCOCC4)ccc(c23)C1=O)c1ccc(Cl)cc1`, the fluorescence artifact activation was 1.59% (inactive).

With `Cc1ccc(NC(=O)C(C)Sc2nnc(C)n2C2CC2)cc1S(=O)(=O)N1CCOCC1` (stereo unspecified), the fluorescence artifact activation is 0.96% (inactive).

Consider `COc1ccc(-n2c(C)cc(/C=C3\SC(=S)NC3=O)c2C)cc1`, for which the fluorescence artifact activation is -0.04% (inactive).

`O=C(COC(=O)C1CCC(=O)N1)Nc1ccc(Oc2ccccc2)cc1` (stereo unspecified): the fluorescence artifact activation is 0.14% (inactive).

As for `N#Cc1c(N)oc(-c2ccccc2)c1-c1ccccc1`, the fluorescence artifact activation was 4.93% (inactive).

Regarding `CCCOc1ccc(-c2nn(-c3ccccc3)cc2/C=C2\SC(N)=NC2=O)cc1`, the fluorescence artifact activation was 0.02% (inactive).

Turning to `Cc1ccc[n+](-c2nc([O-])sc2C=O)c1`, the fluorescence artifact activation was 9.59% (inactive).
